Rows were chosen to be rich in hits. Some 5.7% of all compounds tested hit in one or more screens of this group.
T cruzi inh: inhibitors of intracellular T. cruzi growth, primary screen, luminescence, NIH3T3 host cells. T. cruzi beta-gal in NIH3T3, 90 h. AID 1885, 2009. 300,000 compounds, 1.4% hits. inhibition, % (test concentration not listed);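 active = mean inhibition across valid replicates above about 55%, limit read from the data; inconclusive = mean below that limit but half or more replicates reach it; inactive = mean below it, under half of replicates reach it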;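 also: signal also drops with host cell toxicity which is not excluded here; higher percent means less beta-gal luminescence so fewer parasites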
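compound dosing = single 50 nL compound addition per well in DMSO | material = NIH/3T3 host cells with β-galactosidase reporter T. cruzi | input = 5,000 host fibroblasts per well | timing = ≥90 h infection period, 3 h prior cell attachment | read-out basis = percent inhibition of parasite-derived β-gal signal | detection = GalScreen β-gal luminescence, detergent lysis, 60 min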
Calb FLC: C. albicans growth inhibition with fluconazole, primary screen, CaCi-2 strain, Alamar Blue fluorescence. C. albicans CaCi-2 + fluconazole, 48 h. growth inhibition, % (no concentration beside the values). 300,000 compounds, 0.57% hits. AID 1979, 2009;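 active = growth inhibition above about 58% in most replicates, limit read from the data, passing the limit was not always enough; inconclusive = exactly half the replicates above a set limit; inactive = most replicates below a set limit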;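 also: all wells also contain fluconazole at 8 µg/ml as a sub-toxic cotreatment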
Beta apoptosis: inhibitors of cytokine-induced beta cell apoptosis, primary screen, luminescence; INS-1E cytokine-induced death, ATP luminescence, 48 h; percent of positive-control rescue, neutral wells zero; protection from apoptosis, % (concentration not given with the values); 300,000 compounds, 0.8% hits;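 active = Every replicate reaches about 75%, or at least half do and their mean reaches it too, limit read from the data; inconclusive = At least half of replicates reach the limit but their mean does not; inactive = Under half of replicates reach the limit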;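 also: higher means more ATP so stronger rescue from cytokine killing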
CSC inhib: cancer stem cell viability inhibitors, primary screen, luminescence | inhibition, % at 7.5 µM | cancer stem cell-like cells viability | 300,000 compounds, 1.1% hits; in the data active = inhibition above about 75%; inconclusive = no clear call, values can overlap the other calls; tested in HMLE shEcad cells
Mdm2 MdmX PPI: inhibitors of human Mdm2-MdmX association, primary screen, cell-based, luminescence, split luciferase, SaOS-2, uHTS; Protein Mdm4 (Homo sapiens) + E3 ubiquitin-protein ligase Mdm2 (Homo sapiens), …; SaOS-2 split-luciferase Mdm2/MdmX complementation; inhibition, % at 8 µM; 330,000 compounds, 3% hits;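 active = inhibition of at least 50% at 8 µM in the primary screen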
Target sequence (O15151 whole entry, looked up): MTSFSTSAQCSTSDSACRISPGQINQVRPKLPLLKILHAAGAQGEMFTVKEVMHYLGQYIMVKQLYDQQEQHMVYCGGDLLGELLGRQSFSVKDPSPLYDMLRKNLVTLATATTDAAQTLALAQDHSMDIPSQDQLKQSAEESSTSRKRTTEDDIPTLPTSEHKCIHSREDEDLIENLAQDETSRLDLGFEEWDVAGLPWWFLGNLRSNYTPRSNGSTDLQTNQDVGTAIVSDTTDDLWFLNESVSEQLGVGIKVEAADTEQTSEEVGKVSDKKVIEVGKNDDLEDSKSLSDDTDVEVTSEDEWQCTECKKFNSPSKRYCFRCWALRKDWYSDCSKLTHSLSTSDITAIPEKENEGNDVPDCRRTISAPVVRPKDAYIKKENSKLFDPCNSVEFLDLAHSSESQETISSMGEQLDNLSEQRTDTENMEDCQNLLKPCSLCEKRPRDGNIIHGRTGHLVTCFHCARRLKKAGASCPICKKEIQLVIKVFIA
Target sequence (Q00987 whole entry, looked up): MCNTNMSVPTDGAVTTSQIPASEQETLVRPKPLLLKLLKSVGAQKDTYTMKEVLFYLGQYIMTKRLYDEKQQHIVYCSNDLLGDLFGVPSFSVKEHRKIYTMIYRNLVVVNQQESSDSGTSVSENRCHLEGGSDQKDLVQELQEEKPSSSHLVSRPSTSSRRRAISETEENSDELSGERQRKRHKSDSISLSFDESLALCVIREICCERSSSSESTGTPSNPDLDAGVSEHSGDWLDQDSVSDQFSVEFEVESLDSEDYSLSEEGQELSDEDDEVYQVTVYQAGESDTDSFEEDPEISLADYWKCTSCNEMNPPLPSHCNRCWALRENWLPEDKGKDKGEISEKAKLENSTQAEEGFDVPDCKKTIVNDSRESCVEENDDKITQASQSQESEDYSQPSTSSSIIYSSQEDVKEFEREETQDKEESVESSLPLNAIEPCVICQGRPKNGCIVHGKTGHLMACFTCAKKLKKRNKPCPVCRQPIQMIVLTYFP
SKKanGAS inh: S. pyogenes SKKanGAS growth inhibitors in kanamycin, primary screen, streptokinase expression inhibitor project, SKKanGAS strain, BacTiter-Glo luminescence | inhibition, % at 7.5 µM | 6 h | AID 1662, 2009 | 300,000 compounds, 1.3% hits;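 active = mean replicate score, as percent of positive control median, at least 50; inconclusive = mean below 50 but one replicate at or above 50; inactive = mean and every replicate below 50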;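 also: strain carries kanamycin resistance gene driven by streptokinase promoter and grows in 40 µg/ml kanamycin; loss of luminescence reflects streptokinase promoter inhibition or plain growth inhibition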
Mdm2-MdmX conf: Mdm2-MdmX complex disruptors, retested hits, confirmation, luminescence, single concentration | shares compounds with Mdm2 MdmX PPI | Mdm2-MdmX binding, luminescent assay | inhibition, % at 8 µM | 10,000 compounds, 55% hits | AID 489028, 2010; in the data active = inhibition above about 40%
FLuc counter: full-length luciferase signal inhibition, confirmation, counter-screen for Mdm2/MdmX interaction inhibitor project, cell-based, single concentration, SaOS-2 | SaOS-2 full-length luciferase counterscreen, luminescence | 6,200 compounds, 77% hits | shares compounds with Mdm2 MdmX PPI | inhibition, % at 8 µM;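 active = mean inhibition at 8 µM reaching about 37%, which flags the compound as non-specific, limit read from the data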;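 also: p53-null SaOS-2 cells with luciferase driven by a doxycycline-inducible promoter; compound on cells about two nights before reading with doxycycline added after day one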
Each line names hits and unclear results; the compound was inactive in the other large screens (follow-up assays come after a bar, where shown).

COc1cc(OC)cc(C(=O)NNC(=O)c2ccc3ccccc3n2)c1	Mdm2 MdmX PPI 54.7 (no result: T cruzi inh, Calb FLC, Beta apoptosis, CSC inhib, SKKanGAS inh) | Mdm2-MdmX conf 68.5 | FLuc counter 46.4
CCCN(CCC)C(=S)NC(=O)c1ccc(-c2ccccc2)cc1	Mdm2 MdmX PPI 55 | Mdm2-MdmX conf inactive
COc1ccc(C2=Nn3c(nnc3-c3ccccc3OC)SC2)cc1OC1CCOC1 (stereo unspecified)	Mdm2 MdmX PPI 71 (no result: T cruzi inh, Calb FLC, SKKanGAS inh) | Mdm2-MdmX conf 73 | FLuc counter 95
CN(C)CCCNc1cc(C(C)(C)C)nc2c(-c3ccccc3)cnn12	T cruzi inh 55.8, Beta apoptosis 113.4, CSC inhib 99.5, Mdm2 MdmX PPI 100.2 | Mdm2-MdmX conf 52.5 | FLuc counter 72.4
Nc1nonc1-c1nc2ccccc2n1CC(=O)NC1CCCC1	none
Cc1nn(C)c(C)c1/C=N/N=C1\CCC2C3CCc4cc(O)ccc4C3CCC12C (stereo unspecified)	Mdm2 MdmX PPI 57 | Mdm2-MdmX conf inactive
CCOC(=O)c1c(C)[nH]c(C(=O)OCC(=O)N2CCc3ccccc32)c1C	Mdm2 MdmX PPI 70.4 | Mdm2-MdmX conf inactive
CC(=O)c1ccc(OCCCC(=O)NNC(=O)c2ccccn2)cc1	Mdm2 MdmX PPI 63 (no result: T cruzi inh, Calb FLC, CSC inhib, SKKanGAS inh) | Mdm2-MdmX conf inactive
COc1ccc(/C=C/C(=O)NC(=S)N2CCOCC2)cc1	none (no result: CSC inhib)
Cc1cc(C(C)(C)CC(C)(C)C)ccc1OCCOCC[N+](C)(C)Cc1ccccc1	Beta apoptosis 99.8, CSC inhib 117.9, Mdm2 MdmX PPI 100.4 (no result: T cruzi inh, Calb FLC, SKKanGAS inh) | Mdm2-MdmX conf 96.2 | FLuc counter 54.2
COc1cccc2oc3ccc(C#CC4(N)CCCCC4)cc3c(=O)c12	Mdm2 MdmX PPI 96 | Mdm2-MdmX conf inactive
COc1ccc(C(CCNCc2ccc(F)cc2)c2ccc(F)cc2)cc1 (stereo unspecified)	Mdm2 MdmX PPI 76 | Mdm2-MdmX conf inactive | FLuc counter 90
COc1ccc(NC(=O)CSc2ccccc2)c(OC)c1	none
CCOC(=O)c1c(C)[nH]c(C(=O)OCC(=O)NC2(C#N)CCCCC2)c1C	none
CCOC(=O)c1cnc(SC)nc1Sc1ccccc1Cl	none (no result: T cruzi inh, Beta apoptosis)
CC1=C(C(=O)OCc2ccc3c(c2)OCO3)C(c2ccc(O)c([N+](=O)[O-])c2)NC(=O)N1 (stereo unspecified)	Mdm2 MdmX PPI 51.3 (no result: CSC inhib) | Mdm2-MdmX conf inactive
c1ccc(-c2nc(NCc3ccco3)c3ccccc3n2)nc1	Beta apoptosis 101, Mdm2 MdmX PPI 65, SKKanGAS inh 95 | Mdm2-MdmX conf inactive
CCOC(=O)c1c(NC(=O)CSc2nc3ccc(C)cc3[nH]2)sc2c1CC(C)(C)NC2(C)C	T cruzi inh 61, CSC inhib 78, Mdm2 MdmX PPI 75 | Mdm2-MdmX conf 48 | FLuc counter 69
COc1ccc2[nH]c3nc(SCC(=O)Nc4ccc5c(c4)OCO5)nnc3c2c1	Mdm2 MdmX PPI 66 (no result: CSC inhib) | Mdm2-MdmX conf inactive
COc1ccc(C(=O)NNC(=O)c2cc3ccccc3cc2O)cc1	Mdm2 MdmX PPI 50 | Mdm2-MdmX conf inactive
C=CCNC(=S)Nc1sc2c(c1C(N)=O)CCCC2	none
Cc1cc(N/N=C/c2ccncc2)nc2ccccc12	none (no result: Beta apoptosis, CSC inhib, Mdm2 MdmX PPI)
COc1ccc(Cl)cc1NC(=O)c1nnn(CC(=O)Nc2ccc(C)c(C)c2)c1N	Mdm2 MdmX PPI 52.6 (no result: Beta apoptosis) | Mdm2-MdmX conf inactive
COc1cc2c(cc1OC)C(c1cccs1)N(C(=O)c1cccnc1)CC2 (stereo unspecified)	Mdm2 MdmX PPI 56 | Mdm2-MdmX conf 58 | FLuc counter 73
C=CCN=C1NN=C(c2cc(C)n(CCOC)c2C)CS1	Mdm2 MdmX PPI 85.8 | Mdm2-MdmX conf 89.5 | FLuc counter inactive
O=C(Nc1ccc(F)cc1)Nc1nnc(-c2ccncc2)s1	Mdm2 MdmX PPI 69 | Mdm2-MdmX conf inactive
C[C@H](NC(=O)c1[nH]cnc1C(=O)Nc1ccc(CNC(=O)OC(C)(C)C)cc1)C(=O)OCc1ccccc1	Mdm2 MdmX PPI 80 | Mdm2-MdmX conf inactive
CN(C)CCNC(=O)c1ccc(COc2ccc(Cl)cc2Cl)cc1	Mdm2 MdmX PPI 62.4 | Mdm2-MdmX conf inactive
COc1ccc(C(CCNCc2ccccc2)c2ccc(F)cc2)cc1 (stereo unspecified)	none
Cc1cccn2c(=O)c(C(=O)NC3CC(C)CC(C)(C)C3)c(O)nc12 (stereo unspecified)	none
CC(C)c1ccc(CNc2ncccn2)cc1	none
CCN(CC)CCCNC(=O)c1cc2nc3c(c(C(F)(F)F)n2n1)CCc1ccccc1-3	none (no result: Beta apoptosis)
O=C(NCc1ccccn1)c1nc(Cn2cc([N+](=O)[O-])cn2)no1	none
CC(NS(=O)(=O)c1ccc2c(c1)oc(=O)n2C)c1ccccc1 (stereo unspecified)	none
O=C(Nc1ccc(C(=O)OC2CCCCC2)cc1)c1ccncc1	none
O=C(NCc1ccccc1F)c1ccc2c(c1)OCCO2	none (no result: Beta apoptosis, CSC inhib)
C(=N\Nc1nc(-c2ccccn2)nc2ccccc12)/c1ccccc1	Beta apoptosis 92, CSC inhib 83, Mdm2 MdmX PPI 80, SKKanGAS inh 98 | Mdm2-MdmX conf 89 | FLuc counter inactive
C=CCC1(CC=C)CCCN1C(=O)c1cc(COc2ccccc2SC)on1	none
COc1ccc(NC(C)C(=O)N/N=C/c2ccccc2OCc2cccc(Br)c2)cc1 (stereo unspecified)	none
COc1cccc(-c2ccc3ncnc(NCc4cccc(C)c4)c3c2)c1	none (no result: T cruzi inh, Calb FLC, SKKanGAS inh)
CC(C)(C)CC(=O)Nc1cc(S(=O)(=O)N2CCCCCC2)ccc1Cl	none (no result: Beta apoptosis, CSC inhib)
c1ccc(Cn2c(-c3ccccc3)nc3nc4ccccc4nc32)cc1	none (no result: CSC inhib)
O=C(CSCC(=O)Nc1ccccc1)N/N=C/c1c(O)ccc2ccccc12	Calb FLC 113.3, Mdm2 MdmX PPI 78.9 | Mdm2-MdmX conf 72.2 | FLuc counter inactive
COC(=O)[C@H]1C[C@H]2[C@@H]3CC[C@H]4C[C@@H](OC)CC[C@]4(C)[C@H]3CC[C@]2(C)[C@@]2(CCCO2)O1	none (no result: T cruzi inh, Calb FLC, Beta apoptosis, CSC inhib, SKKanGAS inh)
NC(=O)c1cc([N+](=O)[O-])ccc1NCc1ccc(N)cc1	none (no result: T cruzi inh, Calb FLC, SKKanGAS inh)

Bioassay records (PubChem BioAssay)
